CASP6 VEID inh – blocks human caspase-6 cleavage activity | actives 0.53% (n = 350,000) | purified caspase-6, Z-VEID-R110 cleavage fluorescence | inhibition, % at 12.5 µM | P55212;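 active = mean inhibition across replicates at least about 35%, with every replicate also reaching that limit, limit read from the data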;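 note: 0% = median of neutral control wells and 100% = no fluorescence left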
LEDGF integ inh – blocks HIV-1 LEDGF/p75-dependent DNA integration | TR-FRET IN-LEDGF/p75 DNA integration, Eu/Cy5 | inhibition, % at 3.7 µM | actives 0.64% (n = 370,000) | AID 743269;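 active = inhibition above the screen-wide mean plus 3 SD, cut at about 13% in these data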;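 note: signal is the Cy5 over europium emission ratio at 671 and 618 nm; 0% = plate median of compound wells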
TDP2 absorb – TDP2 (human) inhibition, absorbance primary screen. O95551. recombinant TDP2, T5PNP hydrolysis, p-nitrophenol absorbance 415 nm. inhibition, % at 12.8 µM. actives 0.34% (n = 370,000);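 active = inhibition above the mean of all tested compounds plus 3 SD, set per campaign, cut at about 25% in these data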;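 note: 0% = DMSO with enzyme and 100% = buffer with substrate but no TDP2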
Target sequence (O95551 whole entry, looked up): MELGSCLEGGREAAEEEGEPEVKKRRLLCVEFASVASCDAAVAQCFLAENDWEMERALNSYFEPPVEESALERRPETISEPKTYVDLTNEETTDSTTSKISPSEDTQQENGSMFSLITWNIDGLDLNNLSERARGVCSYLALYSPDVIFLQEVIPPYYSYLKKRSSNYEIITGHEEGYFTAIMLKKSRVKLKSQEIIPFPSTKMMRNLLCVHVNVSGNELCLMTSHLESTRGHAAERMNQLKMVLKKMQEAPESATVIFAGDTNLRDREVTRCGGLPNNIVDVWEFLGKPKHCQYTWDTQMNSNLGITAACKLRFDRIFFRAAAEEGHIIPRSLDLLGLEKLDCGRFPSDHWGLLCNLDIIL
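Material: recombinant human TDP2; quantity: TDP2 enzyme at 120 nM final; medium: Tris-HCl pH 7.5 with MgCl2; compound: single concentration, 12.8 µM nominal, with 1% DMSO; incubation: 2 h enzyme incubation at 37 °C; signal: epi absorbance; measure: percent inhibition; benchmarks: high control without enzyme, low control DMSO plus TDP2; repeats: singlicate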
UHRF1 binding – human UHRF1 methylated DNA binding inhibitors; Q96T88; UHRF1 binding to methylated oligo, TR-FRET; inhibition, % at 4.4 µM; actives 0.75% (n = 370,000); in the data active = inhibition above about 21%;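 note: UHRF1 SRA domain binding a hemimethylated CpG hairpin DNA probe; 0% = median of test compound wells and 100% = reference inhibitor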
MBD2 DNA inh – MBD2-methylated oligo binding inhibition. Q9UBB5. TR-FRET, MBD2 binding to methylated oligonucleotide. inhibition, % at 4.4 µM. actives 0.31% (n = 370,000). AID 686964; in the data active = inhibition above about 13%
NSD2 HMT inh – NSD2 (human) methyltransferase inhibition; inhibition, % at 12.5 µM; O96028; actives 0.54% (n = 310,000); NSD2 peptide methylation, AlphaScreen, 120 min; in the data active = inhibition above about 50%
Numbers without * were called inactive. The list is not random: actives were taken first. Their share in the collection is about 1.8%.

CCOC(=O)C1(Cc2ccccc2C)CCCN(C(=O)CCc2cccnc2)C1 (centres undefined) was read as CASP6 VEID inh 60*, LEDGF integ inh 3, TDP2 absorb -5, UHRF1 binding 3, MBD2 DNA inh 5 and NSD2 HMT inh -1.
For CCCSC1=N/C(=C\c2ccsc2)C(=O)S1 the results were LEDGF integ inh 3, TDP2 absorb -7, UHRF1 binding 6, MBD2 DNA inh 6 and NSD2 HMT inh 4.
Screening C[C@H]1CN([C@@H](C)CO)C(=O)c2cccc(NC(=O)C3CCCCC3)c2O[C@@H]1CN(C)C(=O)NC1CCCCC1 returned CASP6 VEID inh -1.
Screening COc1ccc(-c2ccccc2[C@@H]2[C@@H](CO)N(C(=O)NC(C)C)[C@H]2C#N)cc1 returned CASP6 VEID inh -1.
For Cc1ccc(C(=O)NCC(=O)N(C)CC(=O)Nc2c(Cl)cccc2Cl)s1 the results were CASP6 VEID inh 11, LEDGF integ inh -1, TDP2 absorb -15, UHRF1 binding 23* and MBD2 DNA inh -5.
Screening COc1ccc(NC(=O)CSc2nc3ccccc3c(=O)n2CCC(=O)N2CCCCC2)cc1 returned LEDGF integ inh 1, TDP2 absorb 4, UHRF1 binding 0, MBD2 DNA inh -1 and NSD2 HMT inh 1.
`CC(=O)Nc1ccc2c(c1)C(=O)N(C)[C@H]1CC[C@H](CC(=O)NCc3ccccc3)O[C@@H]1CO2` gave CASP6 VEID inh 0.
Screening Cc1c(C#N)c(O)[nH]c(=O)c1N=Nc1ccc(S(N)(=O)=O)cc1 returned CASP6 VEID inh 44*, LEDGF integ inh 6, TDP2 absorb 11, UHRF1 binding -31, MBD2 DNA inh -19 and NSD2 HMT inh 12.
For CCCC#Cc1ccc([C@H]2[C@@H](CO)N(S(=O)(=O)c3cccc(F)c3)[C@H]2C#N)cc1 the results were CASP6 VEID inh -1.
Cc1nnc(NC(=O)C2CC(=O)N(c3ccc4c(c3)OCCO4)C2)s1 (centres undefined) was read as CASP6 VEID inh 18, LEDGF integ inh 4, TDP2 absorb -1, UHRF1 binding 0, MBD2 DNA inh 3 and NSD2 HMT inh -1.
O=C(N/N=C/C=C/c1ccco1)c1ccccc1Cl was read as CASP6 VEID inh 49*, LEDGF integ inh 8, TDP2 absorb 2, UHRF1 binding 1, MBD2 DNA inh 0 and NSD2 HMT inh 15.
For Cc1nc(C)c(CCNC(=O)c2ccccc2Br)s1 the results were LEDGF integ inh 1, TDP2 absorb -5, UHRF1 binding 21*, MBD2 DNA inh -1 and NSD2 HMT inh -2.
For CCN1/C(=C/c2ccc3cc(C)ccc3[n+]2C)Sc2ccc3sccc3c21 the results were CASP6 VEID inh -17, LEDGF integ inh 4, TDP2 absorb 2, UHRF1 binding 41*, MBD2 DNA inh 5 and NSD2 HMT inh 7.
`CC1Cc2ccccc2N1C(=O)COC(=O)c1ccc([N+](=O)[O-])o1` (centres undefined) gave CASP6 VEID inh 47*, LEDGF integ inh 4, TDP2 absorb 16, UHRF1 binding -5 and MBD2 DNA inh -6.
C[C@H]1CN([C@@H](C)CO)C(=O)c2cc(N(C)C)ccc2O[C@H]1CN(C)S(C)(=O)=O was read as CASP6 VEID inh 0.
`CCOC(=O)C1C(c2cc(OC)c(OC)c(OC)c2)NC(=S)NC1(O)C(F)(F)F` (centres undefined) gave LEDGF integ inh 0, TDP2 absorb 7, UHRF1 binding 1, MBD2 DNA inh 10 and NSD2 HMT inh 0.
`CCOC(=O)C1CCN(C(=O)C(C)Sc2ccc(Cl)cc2)CC1` (centres undefined) gave LEDGF integ inh 7, TDP2 absorb 9, UHRF1 binding 23*, MBD2 DNA inh 9 and NSD2 HMT inh -4.
CCOC(=O)COc1c(C=O)cc(Br)cc1OC was read as LEDGF integ inh 0, TDP2 absorb 6, UHRF1 binding 28*, MBD2 DNA inh 1 and NSD2 HMT inh -1.
Screening CCc1c(C)nc2ncnn2c1Nc1ccc(C)c(C)c1 returned LEDGF integ inh 5, TDP2 absorb 7, UHRF1 binding -1, MBD2 DNA inh 0 and NSD2 HMT inh 11.
Screening CNS(=O)(=O)c1cc(N)ccc1C returned CASP6 VEID inh -1, LEDGF integ inh 0, TDP2 absorb 2, UHRF1 binding -2, MBD2 DNA inh -2 and NSD2 HMT inh -3.
CCc1ccc(NS(=O)(=O)c2cc(OC)ccc2OC)cc1 was read as CASP6 VEID inh 58*, LEDGF integ inh 3, TDP2 absorb -5, UHRF1 binding -1 and MBD2 DNA inh 2.
Screening C[C@@H]1CN([C@@H](C)CO)C(=O)Cc2cc(NC(=O)Nc3ccccc3)ccc2O[C@H]1CN(C)C(=O)Nc1cccc2ccccc12 returned CASP6 VEID inh 3.
`O=C(OCC(=O)N1CCN(S(=O)(=O)c2ccccc2)CC1)c1ccc([N+](=O)[O-])o1` gave CASP6 VEID inh 1, LEDGF integ inh 1, TDP2 absorb 6, UHRF1 binding -5, MBD2 DNA inh -2 and NSD2 HMT inh 0.
Screening Cc1cccc(NC(=O)CNC(=O)CCc2nc3sc4c(c3c(=O)[nH]2)CCCC4)c1C returned CASP6 VEID inh 41*, LEDGF integ inh 5, TDP2 absorb -9, UHRF1 binding 16, MBD2 DNA inh 6 and NSD2 HMT inh 5.
`CCOc1ccc(S(=O)(=O)N2CCCC(C(=O)NCC3CCCO3)C2)cc1Cl` (centres undefined) gave CASP6 VEID inh -2, LEDGF integ inh -1, TDP2 absorb 7, UHRF1 binding 83*, MBD2 DNA inh -5 and NSD2 HMT inh -3.
`Cc1ccc(S(=O)(=O)n2c(C)nc3ccccc32)cc1` gave CASP6 VEID inh 41*, LEDGF integ inh -6, TDP2 absorb -2, UHRF1 binding -2, MBD2 DNA inh -1 and NSD2 HMT inh -3.
Screening CC(C)[C@H](NS(=O)(=O)c1ccc2c(c1)OCCO2)C(=O)OCC(=O)Nc1ccccc1Cl returned CASP6 VEID inh 2, LEDGF integ inh 0, TDP2 absorb 5, UHRF1 binding -1, MBD2 DNA inh -2 and NSD2 HMT inh -2.
Screening Cc1ccc(NC(=O)CN(C)C(=O)Cn2ncc(Cl)c(Cl)c2=O)cc1 returned CASP6 VEID inh 41*, LEDGF integ inh -3, TDP2 absorb -1, UHRF1 binding 6, MBD2 DNA inh 2 and NSD2 HMT inh 6.
O=C(O)c1cc(N/N=C/c2ccc(N3CCOCC3)s2)ccc1Cl was read as CASP6 VEID inh 18, LEDGF integ inh 68*, TDP2 absorb 15, UHRF1 binding 93* and MBD2 DNA inh 43*.
Screening CCCCNc1c(-c2ccc(SC3CCCCC3)c(OC)c2)nc2ccc(Cl)cn12 returned CASP6 VEID inh 2, LEDGF integ inh 11, TDP2 absorb 24, UHRF1 binding 24* and MBD2 DNA inh 10.
